Test results as given in ChEMBL document CHEMBL1123239, “Synthesis and adrenergic activity of ring-fluorinated phenylephrines” (J Med Chem, 1986).

Tests used:
[1] = molecular target: T1, Adrenergic receptor alpha-2 (Homo sapiens, UniProt P08913+P18825+P18089); experiment: (§1) Compound was tested for its ability to displace [3H]clonidine form alpha-2 adrenergic receptor site in guinea pig cerebral cortical membranes.; set-up: species or system Cavia porcellus; settings: target entry is the homologue from another species
T1 sequence (P08913 whole entry): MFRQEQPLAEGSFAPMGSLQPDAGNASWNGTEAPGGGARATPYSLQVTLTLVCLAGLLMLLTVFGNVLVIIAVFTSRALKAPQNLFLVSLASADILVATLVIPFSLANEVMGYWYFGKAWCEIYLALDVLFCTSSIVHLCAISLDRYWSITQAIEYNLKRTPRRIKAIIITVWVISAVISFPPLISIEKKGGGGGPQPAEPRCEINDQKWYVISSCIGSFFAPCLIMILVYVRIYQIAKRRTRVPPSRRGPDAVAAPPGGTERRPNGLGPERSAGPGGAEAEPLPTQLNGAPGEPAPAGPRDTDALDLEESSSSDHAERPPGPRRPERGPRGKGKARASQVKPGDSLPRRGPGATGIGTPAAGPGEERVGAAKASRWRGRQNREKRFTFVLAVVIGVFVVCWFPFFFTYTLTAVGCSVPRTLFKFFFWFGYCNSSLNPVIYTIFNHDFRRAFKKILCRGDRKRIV
T1 sequence (P18825 whole entry): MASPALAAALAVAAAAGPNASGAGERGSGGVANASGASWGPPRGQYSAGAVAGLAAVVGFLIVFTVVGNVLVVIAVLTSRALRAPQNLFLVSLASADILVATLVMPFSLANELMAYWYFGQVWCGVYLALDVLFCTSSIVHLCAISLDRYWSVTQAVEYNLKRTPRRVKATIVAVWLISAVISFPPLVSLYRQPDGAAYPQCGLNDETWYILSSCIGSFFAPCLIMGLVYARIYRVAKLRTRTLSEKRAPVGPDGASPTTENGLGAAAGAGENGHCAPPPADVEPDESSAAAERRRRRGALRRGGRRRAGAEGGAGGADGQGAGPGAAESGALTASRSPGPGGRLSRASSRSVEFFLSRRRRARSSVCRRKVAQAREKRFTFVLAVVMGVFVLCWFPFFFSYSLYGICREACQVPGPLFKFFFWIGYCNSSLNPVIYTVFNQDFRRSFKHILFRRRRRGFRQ
T1 sequence (P18089 whole entry): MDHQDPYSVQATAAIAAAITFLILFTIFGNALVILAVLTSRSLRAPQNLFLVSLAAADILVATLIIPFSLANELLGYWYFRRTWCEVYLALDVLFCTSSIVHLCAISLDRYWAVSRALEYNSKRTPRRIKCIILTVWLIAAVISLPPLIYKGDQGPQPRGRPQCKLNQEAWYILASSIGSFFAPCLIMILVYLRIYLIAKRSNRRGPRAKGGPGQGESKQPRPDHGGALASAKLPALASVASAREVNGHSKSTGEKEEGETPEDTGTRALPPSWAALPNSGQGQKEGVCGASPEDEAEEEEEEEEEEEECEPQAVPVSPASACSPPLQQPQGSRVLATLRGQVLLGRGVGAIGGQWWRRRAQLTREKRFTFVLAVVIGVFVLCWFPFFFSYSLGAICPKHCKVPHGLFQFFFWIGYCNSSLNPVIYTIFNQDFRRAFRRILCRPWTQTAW
In short: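 Guinea pig (male Hartley) cerebral cortex membranes in 50 mM Tris-HCl pH 7.4. […] Ki from IC50 by Cheng-Prusoff; 3–5 experiments or one in triplicate.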

[2] = Compound was tested for its ability to displace [3H]WB-4101 form alpha-1 adrenergic receptor site in guinea pig cerebral cortical membranes.; set-up: species or system Cavia porcellus
In short: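 Guinea pig (male Hartley) cerebral cortex membranes in 50 mM Tris-HCl pH 7.4, ~0.9–1.2 mg protein/mL. […] Ki from IC50 by Cheng-Prusoff; 3–5 experiments or one in triplicate.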

[3] = Compound was tested for its ability to displace [3H]-prazosin form alpha-1 adrenergic receptor site in guinea pig cerebral cortical membranes.; set-up: species or system Cavia porcellus
In short: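 Guinea pig (male Hartley) cerebral cortex membranes, homogenised and washed in 50 mM Tris-HCl pH 7.4, ~0.9–1.2 mg protein/mL. 0.5 nM [3H]prazosin (Kd 0.5 nM), 30 min at 30 °C; nonspecific with 10 μM phentolamine. Ki from IC50 by Cheng-Prusoff; 3–5 experiments or one in triplicate.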

[4] = organism: Cavia porcellus; experiment: Compound was evaluated for its agonist potency by measurement of contraction of guinea pig aortic strips; format: functional; settings: Aorta
In short: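 Cumulative concentration-response, 3–200 μM in 2–3-fold steps. Isometric tension recorded; EC50 = concentration giving half of maximal contraction to supramaximal (-)-NE (30–50 μM), measured before and after each curve.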

[5] = organism: Cavia porcellus; experiment: Compound was evaluated for its agonist potency by measurement of potentiation of 2-chloroadenosine stimulation of cyclic AMP accumulation in guinea pig cerebral cortical synaptoneurosomal preparations.; format: functional
[6] = organism: Cavia porcellus; experiment: Stimulation of [3H]phosphatidylinositol turnover in synaptoneurosomes at a concentration of 100 uM; format: functional
In short: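 Nonfiltered guinea pig cortical synaptoneurosomes prelabeled 60 min at 37 °C with 1 μM [3H]inositol in Krebs–Henseleit buffer under O2/CO2 (95:5). Washed, resuspended with 10 mM LiCl (~1 mg protein/tube). Agonist at 100 μM, 90 min at 37 °C. Stopped by centrifugation, TCA extraction; [3H]inositol phosphates measured in supernatant.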

[7] = molecular target: T1, Adrenergic receptor alpha-2; experiment: as §1; set-up: species or system Cavia porcellus; settings: target entry is the homologue from another species; remark: listed apart in the source
In short: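 Guinea pig (male Hartley) cerebral cortex membranes in 50 mM Tris-HCl pH 7.4. Ki from IC50 by Cheng-Prusoff; 3–5 experiments or one in triplicate.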

Compound | Ki [1] [µM] | Ki [2] [µM] | Ki [3] [µM] | EC50 [4] [µM] | EC50 [5] [µM] | Control [6] [%] | Ki [7] [µM]
CNCC(O)c1ccc(F)c(O)c1 (racemic) | 1 | 3.7 | 10 | 39 | 35 | 136 | 
CNCC(O)c1cc(O)ccc1F (racemic) | 0.23 | 1.3 | 2.1 | 11 | 4 | 162 | 
CNCC(O)c1cccc(O)c1F (racemic) |  | 6.6 | 17 | 105 | 40 | 134 | 1.2
CNC[C@H](O)c1cccc(O)c1 [PHENYLEPHRINE] |  | 2.5 |  | 27 | 26 | 161 | 
